Data from ChEMBL document CHEMBL1144421, “Class II (IIa)-selective histone deacetylase inhibitors. 1. Synthesis and biological evaluation of novel (aryloxopropenyl)pyrrolyl hydroxyamides” (J Med Chem, 2005).

Tests used:
[1] = Inhibitory concentration against maize histone deacetylase 1-A (class IIa HDAC)
[2] = Selectivity for class IIa HDACs as ratio of IC50 for maize histone deacetylase 1-B and 1-A
Outline: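 Maize HD1-B (class I homologue) and HD1-A (class IIa homologue) were each assayed on [³H]acetate-prelabeled chicken reticulocyte histones for 30 min at 30 °C. Released [³H]acetate was extracted with ethyl acetate and scintillation counted. IC50s came from dilutions starting at 40 µM, at least three experiments. Selectivity = IC50(HD1-B)/IC50(HD1-A).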

[3] = biological target: T1, Histone deacetylase HD2 (Zea mays) (UniProt Q94F81); conditions: 22.2 uM
T1 sequence (whole entry): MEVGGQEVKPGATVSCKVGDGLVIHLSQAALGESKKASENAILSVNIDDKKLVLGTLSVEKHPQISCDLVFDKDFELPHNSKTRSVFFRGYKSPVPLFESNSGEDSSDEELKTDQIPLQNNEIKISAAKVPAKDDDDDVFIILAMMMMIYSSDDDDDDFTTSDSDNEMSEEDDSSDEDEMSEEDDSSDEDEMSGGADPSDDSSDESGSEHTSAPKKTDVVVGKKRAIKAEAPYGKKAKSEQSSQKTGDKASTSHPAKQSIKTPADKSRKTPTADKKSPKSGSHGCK

[4] = Inhibitory concentration against maize histone deacetylase 1-B (class I HDAC)
Histone deacetylase HD2 = biological target: T2, Histone deacetylase HD2 (Zea mays, UniProt Q94F81); experiment: Inhibitory concentration against maize histone deacetylase 2
T2 sequence (Q94F81 whole entry): T1 sequence (whole entry)
Outline: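 Maize HD2 deacetylase assay using [³H]acetate-prelabeled chicken reticulocyte histones (2 mg/mL, 10 µL) at 30 °C for 30 min. Released tritiated acetic acid was extracted with ethyl acetate after HCl/acetate stop, then scintillation counted. IC50 from triple determinations, given as mean ± SD of at least three experiments.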

[5] = biological target: T1, Histone deacetylase HD2 (Zea mays); experiment: Inhibitory activity against maize histone deacetylase 2 at 24.8 uM
Outline: (§1)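 Maize HD2 enzyme preincubated at 30 °C, then incubated 30 min with [³H]acetate-prelabeled chicken reticulocyte core histones (10 µL of 2 mg/mL) as substrate. Reaction stopped with 1 M HCl/0.4 M acetate. Released [³H]acetic acid was extracted into ethyl acetate and counted by liquid scintillation. Percent inhibition at one fixed concentration; means of at least three separate experiments. Blank solvent served as negative control.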

[6] = biological target: T1, Histone deacetylase HD2 (Zea mays); experiment: Inhibitory activity against maize histone deacetylase 2 at 23.3 uM; outline: as §1
[7] = biological target: T1, Histone deacetylase HD2 (Zea mays); experiment: Inhibitory activity against maize histone deacetylase 2 at 23.7 uM; outline: as §1
[8] = biological target: T1, Histone deacetylase HD2 (Zea mays); experiment: Inhibitory activity against maize histone deacetylase 2 at 24.5 uM; outline: as §1
[9] = biological target: T1, Histone deacetylase HD2 (Zea mays); experiment: Inhibitory activity against maize histone deacetylase 2 at 26 uM; outline: as §1
[10] = biological target: T1, Histone deacetylase HD2 (Zea mays); experiment: Inhibitory activity against maize histone deacetylase 2 at 21.1 uM; outline: as §1
[11] = biological target: T1, Histone deacetylase HD2 (Zea mays); experiment: Inhibitory activity against maize histone deacetylase 2 at 23.6 uM; outline: as §1
[12] = biological target: T1, Histone deacetylase HD2 (Zea mays); experiment: Inhibitory activity against maize histone deacetylase 2 at 20.5 uM; outline: as §1
[13] = biological target: T1, Histone deacetylase HD2 (Zea mays); experiment: Inhibitory activity against maize histone deacetylase 2 at 20.2 uM; outline: as §1
[14] = biological target: T1, Histone deacetylase HD2 (Zea mays); experiment: Inhibitory activity against maize histone deacetylase 2 at 25.2 uM; outline: as §1
[15] = biological target: T1, Histone deacetylase HD2 (Zea mays); experiment: Inhibitory activity against maize histone deacetylase 2 at 40 uM; outline: as §1
[16] = biological target: T1, Histone deacetylase HD2 (Zea mays); experiment: Inhibitory activity against maize histone deacetylase 2 at 20.6 uM; outline: as §1

Row | IC50 [1] [nM] | SI [2] | IC50 [4] [nM] | IC50 (Histone deacetylase HD2) [nM] | other results | SMILES
1 | 10 | 33 | 330 | 200 | inhibition [3]: 92% | Cn1cc(/C=C/C(=O)c2cccc3ccccc23)cc1/C=C/C(=O)NO
2 | 780 |  | 570 | 680 | inhibition [5]: 89.9% | C/C(=C\c1cc(/C=C/C(=O)NO)n(C)c1)C(=O)c1ccccc1
3 | 440 | 71.4 | 31400 |  | inhibition [6]: 49% | Cn1cc(/C=C/C(=O)c2cccc(Cl)c2)cc1/C=C/C(=O)NO
4 | 220 | 20.4 | 4500 | 420 | inhibition [7]: 93% | CC/C(=C\c1cc(/C=C/C(=O)NO)n(C)c1)C(=O)c1ccccc1
5 | 18600 |  | 29400 |  | inhibition [6]: 45.5% | Cn1cc(/C=C/C(=O)c2ccc(Cl)cc2)cc1/C=C/C(=O)NO
6 | 220 | 176 | 38800 | 22000 | inhibition [8]: 56.5% | Cn1cc(/C=C/C(=O)c2cccc(F)c2)cc1/C=C/C(=O)NO
7 | 190 |  | 260 |  | inhibition [9]: 92.3% | Cn1cc(/C=C/C(=O)c2ccccc2)cc1/C=C/C(=O)NO
8 | 9300 | 17.1 | 159000 | 49000 | inhibition [10]: 46.1% | Cn1cc(/C=C/C(=O)c2cccc(C(F)(F)F)c2)cc1/C=C/C(=O)NO
9 | 0.8 |  | 0.4 |  |  | CC(/C=C/C(=O)NO)=C\[C@@H](C)C(=O)c1ccc(N(C)C)cc1 [TRICHOSTATIN]
10 | 390 |  | 600 | 540 | inhibition [11]: 78.2% | COc1cccc(C(=O)/C=C/c2cc(/C=C/C(=O)NO)n(C)c2)c1
11 | 790 |  | 800 | 570 | inhibition [11]: 74.2% | COc1ccc(C(=O)/C=C/c2cc(/C=C/C(=O)NO)n(C)c2)cc1
12 | 20300 |  | 24300 | 28500 | inhibition [12]: 41.7% | Cn1cc(/C=C/C(=O)c2ccc(Br)cc2)cc1/C=C/C(=O)NO
13 | 170 | 14.7 | 2500 |  | inhibition [5]: 72% | Cc1cccc(C(=O)/C=C/c2cc(/C=C/C(=O)NO)n(C)c2)c1
14 | 210 |  | 180 | 360 | inhibition [12]: 92.4% | Cn1cc(/C=C/C(=O)c2ccccc2Br)cc1/C=C/C(=O)NO
15 | 90000 | 3.3 | 298000 | 176000 | inhibition [13]: 19.5% | Cn1cc(/C=C/C(=O)c2cccc(OC(F)(F)F)c2)cc1/C=C/C(=O)NO
16 | 60 | 6.5 | 390 |  | inhibition [5]: 96% | Cc1ccccc1C(=O)/C=C/c1cc(/C=C/C(=O)NO)n(C)c1
17 | 50 | 32 | 1600 |  | inhibition [6]: 79.1% | Cn1cc(/C=C/C(=O)c2ccccc2Cl)cc1/C=C/C(=O)NO
18 | 160 |  | 170 | 250 | inhibition [11]: 95.7% | COc1ccccc1C(=O)/C=C/c1cc(/C=C/C(=O)NO)n(C)c1
19 | 40 | 45 |  | 1800 | inhibition [14]: 62.9% | Cn1cc(/C=C/C(=O)c2ccc3ccccc3c2)cc1/C=C/C(=O)NO
20 | 450 | 2.2 | 980 | 2000 | inhibition [15]: 92.9% | O=C(CCCCCCC(=O)Nc1ccc([C@H]2O[C@@H](CSc3nc(-c4ccccc4)c(-c4ccccc4)o3)C[C@@H](c3ccc(CO)cc3)O2)cc1)NO [TUBACIN]
21 | 500 | 9.6 | 4800 |  | inhibition [5]: 65% | Cc1ccc(C(=O)/C=C/c2cc(/C=C/C(=O)NO)n(C)c2)cc1
22 | 1600 |  | 1100 | 2100 | inhibition [12]: 76.8% | Cn1cc(/C=C/C(=O)c2cccc(Br)c2)cc1/C=C/C(=O)NO
23 | 15700 |  | 24900 | 35300 | inhibition [8]: 33.2% | Cn1cc(/C=C/C(=O)c2ccc(F)cc2)cc1/C=C/C(=O)NO
24 | 100 | 34 | 3400 | 7100 | inhibition [8]: 73.9% | Cn1cc(/C=C/C(=O)c2ccccc2F)cc1/C=C/C(=O)NO
25 | 2200 | 14.4 | 31800 | 26500 | inhibition [16]: 34% | Cn1cc(/C=C/C(=O)c2ccc(-c3ccccc3)cc2)cc1/C=C/C(=O)NO
